m5-HT2A agonist – mouse HTR2A agonism via beta-arrestin recruitment | activation, % at 7.6 µM | CHO-K1 mHTR2A beta-arrestin complementation, luminescence; percent of 30 µM serotonin response | 0.66% of 360,000 active;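 active = activation above a run cutoff, the mean activation of all tested compounds plus 3 SD, cut at about 14% in these data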
M1 antag – blocks human M1 muscarinic receptor. P11229. CHO-K1 hM1, Fluo-8 calcium fluorescence, ACh EC80 antagonist. inhibition, % at 3 µM. 1.3% of 360,000 active. AID 588852;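 active = percent inhibition above its own plate's cutoff, namely the mean of that plate's compound wells plus 3 SD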;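 note: peak over basal fluorescence ratio during 140 s after agonist addition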
M1 PAM – positive allosteric modulators of human M1 muscarinic receptor | P11229 | CHO-K1 hM1, Fluo-8 calcium fluorescence, ACh EC20; 0% = ACh EC20, 100% = maximal ACh | activation, % at 3 µM | 0.088% of 360,000 active; in the data active = activation above about 19%, passing the limit was not always enough
TAAR1 agonist – agonists of human TAAR1 | 0.99% of 360,000 active | CHO RD-HGA16 TAAR1, Fluo-8 calcium fluorescence; vehicle wells 0%, saturating PEA agonist 100% | AID 624467 | activation, % at 3 µM | Q96RJ0;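 active = activation above the mean activation of all test compounds in the run plus 3 SD, cut at about 38% in these data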
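Repeats: no replicates (n 1) | Material: CHO-derived RD-HGA16 cells with stable Gα16 and human TAAR1 | Technique: Kinetic Fluo-8 calcium fluorescence | Schedule: 17-24 h seeding, 75 min 37 °C dye, 30 min RT | Evaluation: % activation from peak over basal fluorescence ratio, DMSO-to-PEA scaled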
TAAR1 antag – antagonists of human TAAR1. Q96RJ0. CHO RD-HGA16 TAAR1, Fluo-8 calcium fluorescence, antagonist. inhibition, % at 3 µM. 1.5% of 360,000 active;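 active = inhibition above a per-plate cutoff, the mean inhibition of test compounds on that plate plus 3 SD, cut at about 49% in these data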
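System: CHO RD-HGA16 cells bearing hTAAR1. Reagent: EC80 β-phenethylamine stimulus. Schedule: seeding 17-24 h prior, 75-min 37 °C, 30-min RT dye loading. Signal: Fluo-8 intracellular calcium dye fluorescence, real-time kinetic reads. Read-out: % inhibition from peak post-agonist over basal fluorescence ratio. Benchmarks: vehicle wells and EC80 agonist wells. Replicates: n of 1.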
M1 ag – activates human CHRM1 receptor; 0.33% of 360,000 active; activation, % at 3 µM; P11229; CHO-K1 hM1, Fluo-8 calcium fluorescence, agonist mode; 0% DMSO, 100% acetylcholine EC100;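 active = activation above the run's mean compound activation plus 3 SD, cut at about 16% in these data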;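 note: peak over basal fluorescence ratio within a 140 s kinetic read after compound addition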
MOR ag counter – OPRM1 agonism in mouse HTR2A counterscreen | shares compounds with m5-HT2A agonist | activation, % at 9.3 µM | AID 624380 | 5.3% of 2,300 active | U2OS OPRM1 beta-arrestin PathHunter, luminescence; DMSO 0%, DAMGO 9.3 µM 100%;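 active = mean activation above the mean of DMSO-only wells plus 3 SD, cut at about 0.5% in these data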
Target sequence (P35372 whole entry, looked up): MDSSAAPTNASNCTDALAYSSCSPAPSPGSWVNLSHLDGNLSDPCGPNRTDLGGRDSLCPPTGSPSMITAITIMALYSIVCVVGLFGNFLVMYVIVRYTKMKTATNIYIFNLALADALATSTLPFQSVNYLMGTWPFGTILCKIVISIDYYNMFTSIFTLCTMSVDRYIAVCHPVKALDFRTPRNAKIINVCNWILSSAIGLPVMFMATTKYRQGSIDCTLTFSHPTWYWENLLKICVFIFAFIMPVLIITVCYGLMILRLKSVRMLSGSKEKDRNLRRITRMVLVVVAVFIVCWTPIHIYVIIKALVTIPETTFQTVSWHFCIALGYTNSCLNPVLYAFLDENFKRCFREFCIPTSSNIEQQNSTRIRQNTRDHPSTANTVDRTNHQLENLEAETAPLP
HTR2A ag conf – confirmation of mouse HTR2A serotonin receptor agonists | shares compounds with m5-HT2A agonist | CHO-K1 PathHunter beta-arrestin recruitment, luminescence; DMSO 0%, 30 µM serotonin 100% | 19% of 2,300 active | activation, % at 7.6 µM;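 active = mean activation across triplicates above the hit threshold derived in the original primary screen, cut at about 15% in these data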
Large screens that a line does not name were inactive (follow-up assays come after a bar, where shown). This is a sample that favours compounds with a hit; in the whole collection about 3.9% have one here.

Cc1nc(NC(=O)C(C)(C)C)sc1-c1nc(N)sc1-n1cc(-c2ccccc2)nn1	none (no result: M1 antag, M1 PAM, M1 ag)
O=C(C[n+]1cccc(Br)c1)c1ccccc1	none
COc1ccc(OCc2cc(C(=O)NCc3nc(C)cs3)no2)c(Cl)c1	none
CN(c1ccccc1C(=O)Nc1ccccc1C(=O)NCc1ccco1)S(C)(=O)=O	m5-HT2A agonist 14 | MOR ag counter inactive | HTR2A ag conf inactive
N#Cc1ccc(Sc2ccccn2)c([N+](=O)[O-])c1	m5-HT2A agonist 15 | MOR ag counter inactive | HTR2A ag conf inactive
NC(=O)c1ccc[n+](CC(=O)c2cccc([N+](=O)[O-])c2)c1	none
O=C(Cc1ccccc1)NNC1CC(=O)N(c2ccc(Oc3ccccc3)cc2)C1=O (stereo unspecified)	m5-HT2A agonist 17 | MOR ag counter inactive | HTR2A ag conf inactive
CC(c1ccccc1)n1cnc2ccccc2c1=O (stereo unspecified)	none
Cc1ccccc1-n1c(C)nnc1SCc1nc2ccccc2s1	none
O=S(=O)(N/N=C/c1cccnc1)c1ccc(Cl)c(Cl)c1	none
Cc1nn(C)c(C(=O)Nc2ccn(C34CC5CC(CC(C5)C3)C4)n2)c1[N+](=O)[O-]	m5-HT2A agonist 15 | MOR ag counter inactive | HTR2A ag conf inactive
COC(=O)c1cc(OC)c(OC)cc1NC(=O)CSCc1c(C)noc1C	m5-HT2A agonist 16 | MOR ag counter inactive | HTR2A ag conf inactive
O=C(Nc1ccccc1)C(O)C(O)C(=O)Nc1ccccc1 (stereo unspecified)	m5-HT2A agonist 24 | MOR ag counter inactive | HTR2A ag conf inactive
CC1CC(C)CN(CCOCCSc2ccccc2)C1 (stereo unspecified)	m5-HT2A agonist 16 | MOR ag counter inactive | HTR2A ag conf inactive
O=C(CCS(=O)(=O)c1ccccc1Cl)NC1CCCCCC1	m5-HT2A agonist 21 | MOR ag counter inactive | HTR2A ag conf inactive
CCc1ccc(CN(C(=O)c2oc3ccccc3c2C)C2CCS(=O)(=O)C2)cc1 (stereo unspecified)	m5-HT2A agonist 15 | MOR ag counter inactive | HTR2A ag conf inactive
O=S(=O)(NCCSc1ccccc1)c1cccs1	m5-HT2A agonist 15 | MOR ag counter inactive | HTR2A ag conf inactive
Cc1cnc(=O)[nH]c1SCC(=O)Nc1nccs1	m5-HT2A agonist 15 | MOR ag counter inactive | HTR2A ag conf inactive
O=C(NCCO)/C(=C\c1cccs1)NC(=O)c1cccs1	m5-HT2A agonist 24 | MOR ag counter inactive | HTR2A ag conf inactive
CCn1cc(C(=O)N2CCN(c3ccccc3F)CC2)c(=O)c2ccc(C)nc21	m5-HT2A agonist 15 | MOR ag counter inactive | HTR2A ag conf inactive
O=S(=O)(NCc1cn2ccccc2n1)c1ccccc1F	none
Cn1nc(C(C)(C)C)cc1C(=O)N1CCCCC1c1cc(C(=O)NCc2cccnc2)no1 (stereo unspecified)	m5-HT2A agonist 15 | MOR ag counter inactive | HTR2A ag conf inactive
CC(=O)N1CCN(Cc2nc(C(c3ccccc3)c3ccccc3)no2)CC1	none
CCCCCCC[C@@H](C/C=C/CCC(=O)O)OC	none
Cc1ccc(SCCN)cc1C	m5-HT2A agonist 20.9 | MOR ag counter inactive | HTR2A ag conf inactive
CCOc1ccc(CNC(=O)CS(=O)(=O)Cc2nc(-c3ccc(OC)cc3)oc2C)cc1	m5-HT2A agonist 19.6 | MOR ag counter inactive | HTR2A ag conf inactive
CC1(C)CNC(=O)c2sc(NC(=O)c3ccccc3Cl)nc2C1	none
Cc1cc2c(c(=O)o1)[C@@]1(C(=O)N(C)c3ccc([N+](=O)[O-])cc31)C1=C(CCCC1=O)O2	none (no result: m5-HT2A agonist, M1 antag, M1 PAM, M1 ag)

Screens (PubChem)
